In article PMC4878416 (Diabetes, 2016):

Assays:
tyrosine kinase TXK = target: T1, tyrosine kinase TXK (Homo sapiens, UniProt P42681); experiment: Human kinome profiling, TXK; assay type: biochemical; details: read-out: remaining activity TXK
T1 sequence (P42681 1-527): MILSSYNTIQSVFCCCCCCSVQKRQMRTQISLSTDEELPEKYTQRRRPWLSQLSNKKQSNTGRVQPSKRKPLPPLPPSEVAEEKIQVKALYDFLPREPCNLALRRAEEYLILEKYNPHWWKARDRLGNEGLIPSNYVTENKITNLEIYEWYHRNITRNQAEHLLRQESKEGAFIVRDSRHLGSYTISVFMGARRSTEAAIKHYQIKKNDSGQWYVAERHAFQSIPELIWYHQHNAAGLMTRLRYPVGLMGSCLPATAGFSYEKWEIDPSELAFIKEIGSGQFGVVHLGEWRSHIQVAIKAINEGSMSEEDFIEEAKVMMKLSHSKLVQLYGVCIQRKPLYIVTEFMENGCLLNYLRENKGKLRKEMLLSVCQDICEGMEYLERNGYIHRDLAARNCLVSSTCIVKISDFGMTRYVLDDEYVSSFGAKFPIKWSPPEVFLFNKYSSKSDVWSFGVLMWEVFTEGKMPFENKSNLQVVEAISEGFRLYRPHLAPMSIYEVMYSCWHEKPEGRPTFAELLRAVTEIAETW
In short: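 Human kinases profiled by commercial providers under their standard protocols; ATP within 15 μmol/L of the apparent KM for each enzyme.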

human β-cells = experiment: EdU incorporation proliferation assay in dissociated human islet cells; assay type: cell-based
In short: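 Human islets dissociated in Accutase (5,000 IEQ/mL, 37°C, 20 min), resuspended in CMRL complete medium and seeded at ~30,000 (96-well) or ~15,000 (384-well) cells per well. EdU was present throughout the 6-day treatment, including FK506 cotreatment. Cells were fixed (3% PFA), permeabilised (0.2% Triton X-100) and stained for C-peptide and DAPI. EdU+ β-cells were scored by automated imaging and manually; 4 wells, 9 fields each; mean ± SD; two-tailed t test vs DMSO.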

adenosine kinase = details: read-out: IC50 adenosine kinase; cited from earlier work
[1] = test system: human islet cells (all cell types); details: cited from earlier work
DYRK1A = DYRK1A (Homo sapiens, UniProt Q13627); experiment: Biochemical assay for DYRK1A activity using the purified catalytic domain
[2] = test system: p27KIP phosphorylation (S10); experiment: Western blot of p27KIP phosphorylation; assay type: cell-based, rat; details: INS-1E cells, 24 or 48 h, 10 μmol/L harmine or 0.5 μmol/L 5-IT
In short: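 Cells were treated after overnight attachment and lysed in RIPA buffer. Western blots were probed for p27KIP S10 phosphorylation, with actin as loading control.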

In the case of `Nc1ncnc2nc(-c3ccc(N4CCOCC4)nc3)cc(-c3cccc(Br)c3)c12` [ABT-702, 4-amino-5-(3-bromophenyl)-7-(6-morpholinopyridin-3-yl)pyrido[2,3-d]pyrimidine], the remaining activity at 0.5 µM (tyrosine kinase TXK) is listed as 60%, the “effect on EdU incorporation” value (human β-cells; tested up to 20 μmol/L, 6-day treatment) is listed as “no effect” and the IC50 (adenosine kinase) is listed as 1.7 nM.

In the case of `COC(=O)C1=C(C)NC(C)=C([N+](=O)[O-])C1c1ccccc1C(F)(F)F` (stereo not shown) [Bay K8644], the “cellular proliferation in human islet cell culture” value [1] is listed as “induces nonspecific cellular proliferation”.

For `C=CC[C@@H]1/C=C(\C)C[C@H](C)C[C@H](OC)[C@H]2O[C@@](O)(C(=O)C(=O)N3CCCC[C@H]3C(=O)O[C@H](/C(C)=C/[C@@H]3CC[C@@H](O)[C@H](OC)C3)[C@H](C)[C@@H](O)CC1=O)[C@H](C)C[C@@H]2OC` [FK506], the “effect of cotreatment on 5-IT-induced EdU-positive β-cells” value (human β-cells; 1 μmol/L FK506 with 1 μmol/L 5-IT) was “completely blocked” and the “effect of cotreatment on harmine-induced EdU-positive β-cells” value (human β-cells; 1 μmol/L FK506 with 10 μmol/L harmine) was “completely blocked”.

In the case of `COc1ccc2c3c([nH]c2c1)C(C)=NCC3` [harmaline], the “activity toward DYRK1A” value (DYRK1A) is reported as “no activity” and the “effect on EdU incorporation versus vehicle” value (human β-cells; 6-day treatment) is reported as “no effect”.

With `COc1ccc2c(c1)[nH]c1c(C)nccc12` [harmine] the “effect on EdU-positive cells” value (human β-cells; 5 and 10 μmol/L, 6-day treatment) was “dose-dependent increase” and the p27KIP phosphorylation [2] was “decrease”.
